# Jurkat NFkB inh: inhibitors of the PMA/ionomycin-induced NF-kB reporter in Jurkat cells | PMA/ionomycin-induced NF-kB luciferase reporter, luminescence | inhibition, % at 4 µM | 330,000 compounds, 0.53% hits | AID 435003; in the data active means inhibition above about 50%
# NR2E3 ag-1: agonists of human nuclear receptor NR2E3; GST-NR2E3/biotin-RetCOR TR-FRET, 1536-well; inhibition of corepressor binding, % at 4.78 µM; 320,000 compounds, 0.12% hits; AID 2300;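 active means percent inhibition above the cutoff of mean plus 3 SD of all tested compounds, set per screening campaign, cut at about 20% in these data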;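 further: 0% = DMSO wells and 100% = biotin wells as full block of FRET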
#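 System: GST-NR2E3 and biotin-RetCOR proteins; probe or stimulus: 7 nM biotin-RetCOR; doses: compound at 4.8 µM, single dose; schedule: Compound–protein incubation for 5 h at 4 °C; detection: time-resolved FRET; read-out: percent inhibition; controls: biotin wells as high control, 0.6% DMSO wells as low control; format: 1536-well plates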
# 697 NFkB inh: lowers PMA/ionomycin-induced NF-kB signal in 697 B cells. 697 B-cell NF-kB luciferase reporter, 16 h. inhibition, % at 4 µM. 330,000 compounds, 0.33% hits. AID 435022; in the data active means inhibition above about 35%
# MPTP inh: permeability transition pore inhibition | isolated mouse mitochondria, Ca2+ swelling absorbance, 30 min | 360,000 compounds, 1.4% hits | inhibition, % at 10 µM;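 active means inhibition of 50% or more, scaled per plate between neutral and stimulator controls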;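 further: 0% = DMSO wells given calcium and 100% = 1 mM EGTA wells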
# aDG glyco act: alpha-DG glycosylation activation. Pro5-aDG cells, alpha-DG glycosylation AlphaScreen (IIH6); 0% Pro5, 100% B10-LARGE cell signal. activation, % at 10 µM. 360,000 compounds, 0.22% hits. AID 624168;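 active means activation of at least 8% versus controls, or a plate z-score of at least 8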;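 further: Pro5 are CHO cells carrying HIG-tagged alpha-DG that lacks glycosylation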
# NR2E3 ag-2: human photoreceptor-specific nuclear receptor agonism; Q9Y5X4; CHO-S Gal4-NCOR/VP16-NR2E3 two-hybrid, luciferase; inhibition of corepressor binding, % at 3.98 µM; 360,000 compounds, 0.35% hits; AID 602229;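 active means inhibition above the mean of all tested compounds plus 3 SD, cut at about 70% in these data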;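 further: 0% = DMSO with NR2E3 transfected cells and 100% = cells lacking NR2E3 construct; higher means lower luciferase signal from less NR2E3 corepressor binding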
# NR2E3 ag confirm: confirmation of human NR2E3 nuclear receptor agonists; AID 2379; shares compounds with NR2E3 ag-1; 360 compounds, 39% hits; activation (reported as inhibition), % at 3.98 µM; cell-free NR2E3 corepressor release, TR-FRET, 5 h; in the data active means activation above about 20%
# PPARg-NCOR2 ctr: releases PPARgamma from NCOR2 in NR2E3 counter-screen; shares compounds with NR2E3 ag-1; TR-FRET PPARg-NCOR2 coregulator interaction, biochemical; inhibition, % at 3.98 µM; 360 compounds, 45% hits; AID 504787; in the data active means inhibition above about 20%;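 further: 0% = DMSO vehicle and 100% = wells without protein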
# * = called active by the depositor; / = no result shown. Sampled rows, rich in hits. Any-hit rate of the full collection: about 2.4%.
SMILES,Jurkat NFkB inh,NR2E3 ag-1,697 NFkB inh,MPTP inh,aDG glyco act,NR2E3 ag-2,NR2E3 ag confirm,PPARg-NCOR2 ctr
Cc1cccc(-n2c(=S)[nH]c3c(oc4ccccc43)c2=O)c1,/,37.0*,/,1.9,-0.2,-9.3,34.6*,25.0*
CC(C)(C)C(=O)OCCNc1nc(-c2ccccc2)nc2ccccc12,-3.3,-3.5,-8.3,5.9,1.9,-11.4,/,/
COc1ccc(NC(=O)CN(C)C(=O)c2c(C)nn(Cc3ccccc3)c2C)cc1,-2.2,5.8,7.5,-3.1,0.0,-17.8,/,/
c1ccc(CCc2nc(-c3ccccc3)no2)cc1,-56.2,-2.9,-30.6,0.8,0.3,4.4,/,/
CC(C)(C)OC(=O)NCCCCCNC(=O)c1nc[nH]c1C(=O)NCc1ccc(CNC(=O)OC(C)(C)C)cc1,8.3,/,-26.0,2.7,0.2,79.4*,/,/
Cc1cc(NC(=O)COc2ccccc2C)ccc1NC(=O)c1cccs1,21.9,0.2,9.0,3.0,0.0,-5.5,/,/
Cc1cc(N2C(=O)C(O)=C(C(=O)c3ccco3)C2c2ccccc2F)no1 (stereo not given),3.2,28.3*,14.6,-0.9,3.6,-17.0,12.0,12.8
COc1ccc(S(=O)(=O)N(C)CC(=O)N2CCC(C)CC2)cc1Cl,-2.1,22.2*,-3.2,-0.4,-0.2,-11.2,-8.9,-6.4
CC(C)Cc1c2c([nH]c(=S)c1C#N)CCCC2,-3.6,38.2*,18.3,0.0,-0.2,-5.0,33.8*,35.9*
CCCC1=NN2C(=N)/C(=C\c3ccc(SCc4ccco4)o3)C(=O)N=C2S1,3.9,20.2*,13.2,4.1,0.4,-4.5,3.9,61.0*
Cc1nc2ccccc2c2oc(C(=O)NCC3COc4ccccc4O3)cc12 (stereo not given),16.2,1.2,-23.2,12.1,0.7,78.8*,/,/
Cc1ccc(C2C(C(=O)c3cc4ccccc4o3)=C(O)C(=O)N2c2cc(C)on2)cc1 (stereo not given),-24.2,23.0*,-29.4,15.7,-0.1,26.6,27.9*,34.5*
O=C(COC(=O)c1ccc(Br)o1)NCc1ccc(Cl)cc1,10.4,/,6.1,-1.3,-0.1,-6.8,/,/
O=C(Nc1cc(Sc2nc3ccccc3s2)cc([N+](=O)[O-])c1)c1ccccc1F,21.4,3.5,11.8,20.8,-0.6,-3.8,/,/
CS(=O)(=O)Nc1ccc(-c2n[nH]c(=S)n2-c2ccccc2)cc1,3.4,26.8*,7.8,-0.3,-0.1,8.1,10.0,9.1
CC(=O)Oc1ccc(N(C(C)=O)S(=O)(=O)c2ccccc2)c2ccccc12,/,/,/,0.1,5.7,-9.7,/,/
CCNC(=S)Nc1cccc(S(=O)(=O)Nc2ccccc2OC)c1,-6.2,1.2,0.1,5.8,-0.1,-2.8,/,/
CCOC(=O)c1c(NC(=S)Nc2cc([N+](=O)[O-])ccc2OC)sc2c1CCCCC2,-3.0,0.9,-18.3,/,/,/,/,/
COc1ccc(-n2c(-c3ccc(Cl)cc3)c[n+]3c2CCCCC3)cc1,7.1,0.2,-22.3,1.0,-0.1,-4.9,/,/
O=C(Nc1ccc(Cl)cc1Cl)NC1CCCC1,-25.8,4.1,-49.3,1.6,1.1,-4.9,/,/
C=CCN(CC=C)Cc1c(O)ccc2c1oc(=O)c1ccccc12,8.8,34.4*,15.7,-2.1,0.4,-33.5,13.7,-4.2
C/C(CC(=O)Nc1cccnc1)=N\NC(=O)C(C)Oc1ccc(Cl)cc1Cl (stereo not given),-10.1,2.7,-17.9,2.4,0.0,-14.2,/,/
Cc1ccc(C)n1-c1ccc(C(=O)O)cc1,-12.4,23.4*,1.6,/,/,/,14.8,-3.7
Cc1cccc(S(=O)(=O)N2CCN(Cc3ccc4c(c3)OCO4)CC2)c1,13.6,0.4,12.5,-0.1,0.1,-9.9,/,/
O=C(CCCn1c(=S)[nH]c2cc3c(cc2c1=O)OCO3)NCc1cccc(Cl)c1,-2.1,27.8*,-8.4,-2.4,0.6,-0.4,18.4,21.5*
SMILES,Jurkat NFkB inh,NR2E3 ag-1,697 NFkB inh,MPTP inh,aDG glyco act,NR2E3 ag-2,NR2E3 ag confirm,PPARg-NCOR2 ctr
CC1(C)Cc2ccccc2C2=NNC(=O)C2=N1,7.5,4.4,4.9,-1.0,9.0*,-5.8,/,/
O=C1/C(=C\c2ccccc2)SC(=S)N1CCC(=O)N1CCCCC1CCO (stereo not given),9.8,-3.5,2.2,0.1,0.3,-14.5,/,/
O=C(O)CCCCC1SCC2NC(=O)NC21 (stereo not given),-7.0,37.7*,7.8,-1.3,-0.6,-35.5,5.1,24.7*
Cc1ccccc1-c1nc(S(=O)(=O)c2ccccc2)c(N2CCCC2)o1,-0.9,/,-6.6,0.2,0.3,17.9,/,/
O=c1oc2c(O)c(O)cc3c(=O)oc4c(O)c(O)cc1c4c23,/,37.6*,/,0.9,-0.1,-14.0,33.9*,/
COC(=O)c1c(NC(=S)Nc2cc(OC)c(Cl)cc2OC)sc2c1CCCCC2,7.4,19.8*,-3.7,4.5,0.0,23.2,0.5,0.0
CC(C)(C)NC(=O)CSc1nc2ccc(NC(=O)CSc3nnnn3Cc3ccccc3)cc2s1,27.2,1.4,-65.6,10.3,5.7*,24.9,/,/
Cc1ccc(NC(=O)c2cc(=O)[nH]c3ccccc23)cc1,-27.9,2.6,2.0,0.4,0.0,-10.4,/,/
CC(=O)Nc1ccc(C=NNc2ccc([N+](=O)[O-])cn2)cc1,/,/,/,1.5,0.2,-45.0,/,/
O=C(O)c1ccc2c(c1)[C@@H]1C=CC[C@@H]1[C@H](c1ccccn1)N2,0.4,47.5*,16.7,2.1,-0.2,-35.3,12.4,9.5
O=C(Nc1nnc(SCc2ccc(Cl)cc2)s1)c1cnccn1,-7.6,2.5,-2.1,1.0,0.2,-0.4,/,/
CC(C)(C)C(=O)CSc1nc2c(c(-c3cccs3)c1C#N)CCC2,-5.5,21.1*,-3.2,3.4,0.1,-28.0,5.4,18.1
COc1cccc(NC(=O)C2CCN(S(=O)(=O)c3ccc4c(c3)CC(C)N4C(C)=O)CC2)c1 (stereo not given),6.0,-2.8,3.6,-0.7,0.3,-4.8,/,/
CC(Sc1ncnc2sc(-c3ccccc3)cc12)C(N)=O (stereo not given),-10.8,1.8,-17.2,0.1,-0.2,-82.3,/,/
Cc1ccc(-n2c(=S)[nH]c3c(oc4ccccc43)c2=O)cc1,-42.6,20.3*,-31.0,0.2,-0.1,-41.3,42.8*,33.6*

# Bioassay records: PubChem, several laboratories
